Like-named read-outs stand apart in the source and are kept apart here.
What was measured:
Format in all cases: biochemical
DNA pol β = DNA pol β (Homo sapiens, UniProt P06746); test: DNA polymerase inhibition, DNA pol β; details: read-out: IC50 DNA pol β dGTP; calf thymus DNA, radiolabeled [3H]dGTP
DNA pol α = molecular target: T1, DNA pol α (Homo sapiens, UniProt P09884); test: DNA polymerase inhibition, DNA pol α; details: read-out: IC50 DNA pol α dGTP; calf thymus DNA, radiolabeled [3H]dGTP
T1 sequence (P09884 1-1462): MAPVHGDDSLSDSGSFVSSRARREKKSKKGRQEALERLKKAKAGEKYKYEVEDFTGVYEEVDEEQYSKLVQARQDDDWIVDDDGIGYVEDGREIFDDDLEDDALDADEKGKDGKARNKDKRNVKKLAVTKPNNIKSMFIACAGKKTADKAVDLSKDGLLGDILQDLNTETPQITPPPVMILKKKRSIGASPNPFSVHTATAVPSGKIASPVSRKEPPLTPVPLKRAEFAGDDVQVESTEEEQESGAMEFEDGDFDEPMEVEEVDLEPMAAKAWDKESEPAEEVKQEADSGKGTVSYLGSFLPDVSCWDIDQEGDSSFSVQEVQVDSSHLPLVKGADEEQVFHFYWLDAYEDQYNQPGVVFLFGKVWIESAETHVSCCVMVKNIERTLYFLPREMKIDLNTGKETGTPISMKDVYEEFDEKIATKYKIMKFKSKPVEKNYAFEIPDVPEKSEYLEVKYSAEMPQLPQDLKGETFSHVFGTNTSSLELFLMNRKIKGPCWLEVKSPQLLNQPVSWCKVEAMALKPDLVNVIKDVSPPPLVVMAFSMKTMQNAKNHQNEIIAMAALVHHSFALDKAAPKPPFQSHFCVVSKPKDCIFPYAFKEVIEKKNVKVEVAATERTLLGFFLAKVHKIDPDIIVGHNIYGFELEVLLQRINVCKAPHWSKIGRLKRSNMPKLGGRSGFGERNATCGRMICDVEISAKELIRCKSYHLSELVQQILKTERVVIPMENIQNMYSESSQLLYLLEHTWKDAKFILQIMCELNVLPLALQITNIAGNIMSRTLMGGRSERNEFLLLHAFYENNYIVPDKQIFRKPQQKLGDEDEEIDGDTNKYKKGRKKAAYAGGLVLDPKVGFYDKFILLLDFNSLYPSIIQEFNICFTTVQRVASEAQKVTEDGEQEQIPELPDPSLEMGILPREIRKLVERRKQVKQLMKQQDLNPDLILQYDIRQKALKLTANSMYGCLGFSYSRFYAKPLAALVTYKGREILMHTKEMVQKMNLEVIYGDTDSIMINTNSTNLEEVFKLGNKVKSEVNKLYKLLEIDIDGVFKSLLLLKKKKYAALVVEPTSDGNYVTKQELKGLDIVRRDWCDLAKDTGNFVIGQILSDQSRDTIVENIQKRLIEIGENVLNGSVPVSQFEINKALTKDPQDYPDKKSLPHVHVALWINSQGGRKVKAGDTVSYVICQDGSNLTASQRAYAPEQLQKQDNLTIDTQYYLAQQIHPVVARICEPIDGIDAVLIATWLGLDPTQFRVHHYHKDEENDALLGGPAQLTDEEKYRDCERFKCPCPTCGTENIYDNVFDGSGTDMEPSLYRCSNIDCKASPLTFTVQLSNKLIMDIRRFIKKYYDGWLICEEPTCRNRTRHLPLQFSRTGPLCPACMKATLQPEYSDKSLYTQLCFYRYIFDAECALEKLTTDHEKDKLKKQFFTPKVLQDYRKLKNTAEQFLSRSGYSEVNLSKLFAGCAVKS

HCMV DNA pol = molecular target: T2, HCMV DNA pol (Human cytomegalovirus, UniProt P08546); test: DNA polymerase inhibition, HCMV DNA pol; details: calf thymus DNA
T2 sequence (P08546 1-1242): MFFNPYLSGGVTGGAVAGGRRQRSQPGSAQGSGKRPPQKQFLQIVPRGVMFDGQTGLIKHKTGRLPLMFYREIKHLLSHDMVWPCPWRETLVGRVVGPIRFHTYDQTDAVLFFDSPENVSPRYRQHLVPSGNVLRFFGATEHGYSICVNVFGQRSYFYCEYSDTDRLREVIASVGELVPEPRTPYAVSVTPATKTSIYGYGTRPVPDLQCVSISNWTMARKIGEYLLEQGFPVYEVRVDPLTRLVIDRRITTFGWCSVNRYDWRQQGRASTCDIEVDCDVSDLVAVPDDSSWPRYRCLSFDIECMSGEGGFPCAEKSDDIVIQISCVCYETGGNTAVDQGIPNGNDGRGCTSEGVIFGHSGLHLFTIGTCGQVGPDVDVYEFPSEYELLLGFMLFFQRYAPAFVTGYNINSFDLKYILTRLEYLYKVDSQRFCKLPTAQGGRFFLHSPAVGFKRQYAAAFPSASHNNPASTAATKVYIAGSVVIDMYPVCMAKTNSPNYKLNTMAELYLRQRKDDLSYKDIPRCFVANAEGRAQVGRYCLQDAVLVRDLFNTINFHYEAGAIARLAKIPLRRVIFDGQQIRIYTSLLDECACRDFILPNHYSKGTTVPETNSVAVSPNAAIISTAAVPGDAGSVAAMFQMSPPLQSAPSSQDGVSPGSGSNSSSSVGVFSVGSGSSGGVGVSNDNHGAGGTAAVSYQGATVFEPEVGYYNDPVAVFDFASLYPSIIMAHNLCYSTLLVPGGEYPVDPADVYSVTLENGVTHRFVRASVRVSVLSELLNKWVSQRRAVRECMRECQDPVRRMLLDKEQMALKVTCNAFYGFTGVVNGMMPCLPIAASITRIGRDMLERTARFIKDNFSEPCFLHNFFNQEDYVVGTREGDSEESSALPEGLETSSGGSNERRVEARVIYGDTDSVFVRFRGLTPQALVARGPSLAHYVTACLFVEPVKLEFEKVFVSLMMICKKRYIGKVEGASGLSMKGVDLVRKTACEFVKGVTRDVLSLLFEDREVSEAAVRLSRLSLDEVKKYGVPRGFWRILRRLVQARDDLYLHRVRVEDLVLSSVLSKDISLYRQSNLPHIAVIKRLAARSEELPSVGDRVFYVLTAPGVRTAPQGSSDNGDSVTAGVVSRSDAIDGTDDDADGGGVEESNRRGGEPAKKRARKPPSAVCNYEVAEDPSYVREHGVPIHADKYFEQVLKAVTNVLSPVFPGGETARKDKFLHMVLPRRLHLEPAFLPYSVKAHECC
Summary of the method: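 Recombinant or source enzyme not specified. HCMV DNA polymerase reaction uses activated calf thymus DNA as template/primer, 100 uM of each of three unlabeled dNTPs, and 0.5 uM rate-limiting tritium-labeled dNTP ([3H]dGTP or [3H]dTTP, as competitive substrate). The diphosphate form of the test compound is added in serial dilutions, up to 100 uM.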

IC50 (DNA pol β): > 100 µM | IC50 (DNA pol α): 56 ± 12 µM | IC50 (HCMV DNA pol; read-out: IC50 HCMV DNA pol dGTP, radiolabeled [3H]dGTP): 7 ± 0.7 µM | IC50 (HCMV DNA pol; read-out: IC50 HCMV DNA pol dTTP, radiolabeled [3H]dTTP): 9.4 ± 6 µM
Structure (SMILES): O=C(O)P(=O)(O)O [PFA pyrophosphate]

Reference: article PMC6287304 (Antiviral Chemistry & Chemotherapy, 2018)
